Experimental data gathered from unrelated publications.
Lines come from different studies, so protocols differ.
MAOB: Amine oxidase [flavin-containing] B (MAOB, Homo sapiens, UniProt P27338)

O=c1c2ccccc2[se]n1-c1ccccc1  IC50 (ung (Escherichia coli, UniProt P12295); enzyme activity; inhibitor): > 200 µM
CCCCNNC(=O)c1ccc(Br)cc1  IC50 (Histone deacetylase 9 (HDAC9, Homo sapiens, UniProt Q9UKV0); enzyme activity; inhibitor; fluorescence): > 100 µM
COc1ncccc1-c1cnn2ccc(N3CCN(C(=O)OC(C)C)CC3)nc12  IC50 (MAOB; enzyme activity; inhibitor): > 30 µM
C#CCNc1nc(NCCCC2CCN(Cc3ccccc3)CC2)c(C#N)c(-c2ccccc2)c1C#N  IC50 (MAOB; enzyme activity; inhibitor; fluorescence; with preincubation): > 100 µM
Cc1cc(SCc2sc(-c3ccc(C(F)(F)F)c(F)c3)nc2C)ccc1OCC(=O)O  IC50 (Retinoic acid receptor RXR-alpha (RXRA, Homo sapiens, UniProt P19793); reporter gene; antagonist; luciferase): 22.9 µM
C#CCN(C)c1nc(NCCCCC2CCN(Cc3ccccc3)CC2)c(C#N)c(-c2ccccc2)c1C#N  IC50 (MAOB; enzyme activity; inhibitor; fluorescence; with preincubation): > 100 µM
CSCC[C@@H]1NC(=O)[C@H](Cc2c[nH]c3ccccc23)NC(=O)[C@H](CCCCN)NC(=O)[C@@H](NC(=O)[C@H](C)N)CSSC[C@@H](C(=O)NCC(=O)NCC(=O)NCC(N)=O)NC(=O)[C@H](Cc2ccc(O)cc2)NC(=O)CNC(=O)[C@H](CCC(=O)O)NC(=O)[C@H](CCC(=O)O)NC1=O  IC50 (Lysine-specific demethylase 4C (KDM4C, Homo sapiens, UniProt Q9H3R0); enzyme activity; inhibitor; TR-FRET): ~520 µM
O=[N+]([O-])c1cc(Cl)c(O)c(Cl)c1  IC50 (Sulfotransferase 1A1 (SULT1A1, Homo sapiens, UniProt P50225); enzyme activity; inhibitor): 0.245 µM
C#CCNc1nc(NCCCCC2CCN(Cc3ccccc3)CC2)c(C#N)c(-c2ccccc2)c1C#N  IC50 (MAOB; enzyme activity; inhibitor; fluorescence; with preincubation): > 100 µM
COc1cccc(CO)c1  IC50 (MAOB; enzyme activity; inhibitor; fluorescence): > 10 µM
C#CCN(C)c1nc(NCCCC2CCN(Cc3ccccc3)CC2)c(C#N)cc1C#N  IC50 (MAOB; enzyme activity; inhibitor; fluorescence; with preincubation): 6.11 µM
CCOc1ccccc1OCCN[C@H](C)Cc1ccc(OC)c(S(N)(=O)=O)c1  IC50 (Beta-1 adrenergic receptor (ADRB1, Homo sapiens, UniProt P08588); ligand displacement; radioligand): 2.5 µM
